In brackets after ≈: the same amount, converted by molar mass. Activity calls are given as the source filed them. The rule behind the calls is not given here.
Columns and labels:
Pseudomonas aeruginosa [1] = assay: Antibacterial activity against Pseudomonas aeruginosa after 16 hrs by serial dilution method; type: functional
In short: (§1)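 Broth tube serial dilution MIC. Test compounds were stocked at 1 mg/mL in DMF and twofold diluted in trypticase soya broth across six tubes. Each organism was grown 6 h at 37 °C, adjusted to […] (10⁸ cfu/mL) and diluted to 10⁵ cfu/mL; 1 mL was added per tube. Tubes were incubated 16 h at 37 °C. MIC was read as the concentration giving no visible growth. Inoculum and broth controls were included.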

Bacillus subtilis [2] = assay: Antibacterial activity against Bacillus subtilis after 16 hrs by serial dilution method; type: functional; in short: as §1
Staphylococcus aureus [3] = assay: Antibacterial activity against Staphylococcus aureus at 1.6125 to 50 ug/ml after 16 hrs by serial dilution method; type: functional, organism-based; in short: as §1
Escherichia coli [4] = assay: Antibacterial activity against Escherichia coli after 16 hrs by serial dilution method; type: functional; in short: as §1
Escherichia coli [5] = assay: Antibacterial activity against Escherichia coli at 1.6125 to 50 ug/ml after 16 hrs by serial dilution method; type: functional, organism-based; in short: as §1
Bacillus subtilis [6] = assay: Antibacterial activity against Bacillus subtilis at 1.6125 to 50 ug/ml after 16 hrs by serial dilution method; type: functional, organism-based; in short: as §1
Pseudomonas aeruginosa [7] = assay: Antibacterial activity against Pseudomonas aeruginosa at 1.6125 to 50 ug/ml after 16 hrs by serial dilution method; type: functional, organism-based; in short: as §1
Staphylococcus aureus [8] = assay: Antibacterial activity against Staphylococcus aureus after 16 hrs by serial dilution method; type: functional; in short: as §1

MIC (Pseudomonas aeruginosa [1])	MIC (Bacillus subtilis [2])	MIC (Escherichia coli [4])	MIC (Staphylococcus aureus [8])	SMILES	Activity (Staphylococcus aureus [3])	Activity (Escherichia coli [5])	Activity (Bacillus subtilis [6])	Activity (Pseudomonas aeruginosa [7])
50 mg/L (≈ 109 µM)	50 mg/L (≈ 109 µM)	50 mg/L (≈ 109 µM)	–	CSc1ccc(-c2n[nH]cc2/C=N/Nc2nc(-c3ccc(Cl)cc3Cl)cs2)cc1	inactive	–	–	–
–	–	–	–	Clc1ccc(-c2csc(N/N=C/c3c[nH]nc3-c3ccc(-c4ccccc4)cc3)n2)c(Cl)c1	inactive	inactive	inactive	inactive
1.61 mg/L (≈ 3.3 µM)	1.61 mg/L (≈ 3.3 µM)	1.61 mg/L (≈ 3.3 µM)	3.12 mg/L (≈ 6.39 µM)	Clc1ccc(-c2csc(N/N=C/c3c[nH]nc3-c3cc(Cl)sc3Cl)n2)c(Cl)c1	–	–	–	–
1.61 mg/L (≈ 3.34 µM)	1.61 mg/L (≈ 3.34 µM)	1.61 mg/L (≈ 3.34 µM)	3.12 mg/L (≈ 6.48 µM)	O=c1oc2ccccc2cc1-c1csc(N/N=C/c2c[nH]nc2-c2ccc(Cl)cc2Cl)n1	–	–	–	–
1.61 mg/L (≈ 2.84 µM)	1.61 mg/L (≈ 2.84 µM)	1.61 mg/L (≈ 2.84 µM)	1.61 mg/L (≈ 2.84 µM)	O=c1oc2ccc(Br)cc2cc1-c1csc(N/N=C/c2c[nH]nc2-c2cc(Cl)sc2Cl)n1	–	–	–	–
–	–	–	–	CSc1ccc(-c2n[nH]cc2/C=N/Nc2nc(-c3cc4cc(Br)ccc4oc3=O)cs2)cc1	inactive	inactive	inactive	inactive
–	–	–	–	CSc1ccc(-c2n[nH]cc2/C=N/Nc2nc(-c3cc4ccccc4oc3=O)cs2)cc1	inactive	inactive	inactive	inactive
–	–	50 mg/L (≈ 103 µM)	3.12 mg/L (≈ 6.47 µM)	Clc1ccc(-c2csc(N/N=C/c3c[nH]nc3-c3ccc(Cl)cc3Cl)n2)c(Cl)c1	–	–	inactive	inactive
–	–	–	–	O=c1oc2ccccc2cc1-c1csc(N/N=C/c2c[nH]nc2-c2ccc(-c3ccccc3)cc2)n1	inactive	inactive	inactive	inactive
–	–	–	–	O=c1oc2ccc(Br)cc2cc1-c1csc(N/N=C/c2c[nH]nc2-c2ccc(-c3ccccc3)cc2)n1	inactive	inactive	inactive	inactive
1.61 mg/L (≈ 3.3 µM)	1.61 mg/L (≈ 3.3 µM)	3.12 mg/L (≈ 6.4 µM)	1.61 mg/L (≈ 3.3 µM)	O=c1oc2ccccc2cc1-c1csc(N/N=C/c2c[nH]nc2-c2cc(Cl)sc2Cl)n1	–	–	–	–
1.61 mg/L (≈ 2.87 µM)	3.12 mg/L (≈ 5.57 µM)	1.61 mg/L (≈ 2.87 µM)	3.12 mg/L (≈ 5.57 µM)	O=c1oc2ccc(Br)cc2cc1-c1csc(N/N=C/c2c[nH]nc2-c2ccc(Cl)cc2Cl)n1	–	–	–	–

SMILES	MIC (Pseudomonas aeruginosa [1])	MIC (Bacillus subtilis [2])	MIC (Escherichia coli [4])	MIC (Staphylococcus aureus [8])	Activity (Staphylococcus aureus [3])	Activity (Escherichia coli [5])	Activity (Bacillus subtilis [6])	Activity (Pseudomonas aeruginosa [7])
CO/N=C(\C(=O)N[C@@H]1C(=O)N2C(C(=O)O)=C(CSc3nc(=O)c(O)nn3C)CS[C@H]12)c1csc(N)n1 [CEFTRIAXONE]	1.61 mg/L (≈ 2.91 µM)	1.61 mg/L (≈ 2.91 µM)	1.61 mg/L (≈ 2.91 µM)	3.12 mg/L (≈ 5.63 µM)	–	–	–	–
